Screening data from PubChem BioAssay.
Only some compounds are listed: those with a hit (about 1.2% of all), similar ones and a draw of the others.
HKDC1 inhibitor: HKDC1 hexokinase inhibitors, primary screen, biochemical, fluorescence, uHTS. 0.16% of 340,000 active. Q2TB90. recombinant HKDC1, G6PDH/diaphorase resazurin coupled fluorescence. inhibition, % at 20 µM;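 active = inhibition above about 35% when tested at 20 µM, limit read from the data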;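 note: plate controls were DMSO wells with enzyme for no effect and DMSO wells lacking enzyme for full effect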
Target sequence (Q2TB90 whole entry, looked up): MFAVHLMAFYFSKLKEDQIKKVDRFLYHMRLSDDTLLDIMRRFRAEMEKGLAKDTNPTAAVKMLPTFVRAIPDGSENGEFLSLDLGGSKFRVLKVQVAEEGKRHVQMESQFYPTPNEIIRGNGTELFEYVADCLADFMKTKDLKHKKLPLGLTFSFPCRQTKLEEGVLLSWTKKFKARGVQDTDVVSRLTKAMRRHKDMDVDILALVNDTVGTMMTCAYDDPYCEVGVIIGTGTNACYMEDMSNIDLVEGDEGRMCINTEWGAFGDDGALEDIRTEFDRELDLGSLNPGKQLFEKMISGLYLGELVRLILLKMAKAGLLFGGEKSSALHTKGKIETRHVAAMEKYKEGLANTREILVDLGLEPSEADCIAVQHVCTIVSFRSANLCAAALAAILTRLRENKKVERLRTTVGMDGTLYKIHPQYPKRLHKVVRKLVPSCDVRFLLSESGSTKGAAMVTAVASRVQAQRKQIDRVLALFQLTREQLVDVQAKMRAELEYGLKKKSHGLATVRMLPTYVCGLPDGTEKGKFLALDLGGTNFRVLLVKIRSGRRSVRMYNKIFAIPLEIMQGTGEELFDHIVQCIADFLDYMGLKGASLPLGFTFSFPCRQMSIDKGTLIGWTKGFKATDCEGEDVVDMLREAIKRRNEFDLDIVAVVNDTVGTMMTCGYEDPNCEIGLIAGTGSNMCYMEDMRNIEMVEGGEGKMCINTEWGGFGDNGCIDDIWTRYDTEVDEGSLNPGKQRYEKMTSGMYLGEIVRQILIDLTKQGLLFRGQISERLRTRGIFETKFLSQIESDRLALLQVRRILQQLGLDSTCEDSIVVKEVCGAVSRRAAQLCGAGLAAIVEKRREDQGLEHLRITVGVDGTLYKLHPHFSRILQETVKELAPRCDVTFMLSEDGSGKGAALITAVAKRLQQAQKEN
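Material – in-house recombinant HK5 (HKDC1) enzyme · Quantity – HKDC1 at 5 µg/mL · Buffer or medium – pH 8.0 Tris buffer with 10 mM MgCl2 · Reagent – glucose with 1 mM ATP · Dosing – single 20 µM dose · Times – reaction time 90 min, room temperature, protected from light · Technique – resorufin fluorescence at 613 nm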
G6PDH CS: L. mesenteroides G6PDH inhibitors, counter-screen for G6PDH-coupled screening assays, biochemical, Leuconostoc mesenteroides enzyme; Purified L. mesenteroides G6PDH, diaphorase/resazurin coupled fluorescence, 45 min; inhibition, % at 5 µM; 0.12% of 200,000 active; in the data active = inhibition above about 50%
PfGluPho inh: PfG6PD enzyme inhibitors, primary screen, biochemical, fluorescence intensity, uHTS. glucose-6-phosphate dehydrogenase-6-phosphogluconolactonase (Plasmodium falciparum 3D7). PfGluPho enzyme, NADPH resazurin-diaphorase fluorescence. inhibition, % at 20 µM. 0.78% of 350,000 active;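 active = inhibition reaching at least a set limit at 20 µM in the primary screen, cut at about 59% in these data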;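 note: 0% = DMSO wells with substrate and 100% = DMSO wells lacking glucose-6-phosphate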
Tb hexokinase: Trypanosoma brucei hexokinase 1 inhibitors, primary screen, biochemical, G6PDH-coupled NADH absorbance, MLSCN library. hexokinase 1 [Trypanosoma brucei]. recombinant TbHK1, G6PDH-coupled NADH A340. inhibition, % at 10 µM. 0.11% of 220,000 active. AID 1430, 2008;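 active = inhibition of 50% or more in the single-dose primary screen; inactive = inhibition below 50%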
Diaphorase inh: diaphorase inhibitors and chemical oxidizers, primary screen, counter-screen for diaphorase-coupled primary assays, biochemical, uHTS, resorufin fluorescence; diaphorase resazurin-to-resorufin fluorescence, NADH, 16 min; bacterial (C. kluyveri) enzyme, not human; inhibition, % at 20 µM; 0.69% of 190,000 active; AID 1217, 2008;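 active = primary screen inhibition at 20 µM above a set limit, cut at about 50% in these data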;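 note: plate controls were DMSO with full reaction for no effect and wells lacking NADH for full effect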
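Test system: Clostridium kluyveri diaphorase enzyme / Quantity: diaphorase at 0.14 U/mL in enzyme working solution / Incubation: 16-min room-temperature incubation before reading / Benchmarks: NADH-free wells as positive control, DMSO-only neutral wells / Signal: resorufin fluorescence 544/590 nm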
PfGluPho conf: PfG6PD inhibitors, hit retest, confirmation, biochemical, fluorescence intensity, single concentration. shares compounds with PfGluPho inh. recombinant PfGluPho, NADPH-diaphorase-resazurin fluorescence. inhibition, % at 20 µM. 34% of 2,400 active. AID 504753, 2011;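 active = inhibition of at least 50% at 20 µM in any single replicate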;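 note: 0% = DMSO with substrate and 100% = DMSO lacking glucose-6-phosphate substrate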
Diaph ctr 10uM: diaphorase inhibitors and chemical oxidizers, confirmation, counter-screen for P. falciparum G6PD inhibitor project, biochemical, fluorescence intensity, 10 µM NADPH | diaphorase-coupled resazurin reduction, NADPH 10 uM | inhibition, % at 20 µM | AID 504862, 2011 | shares compounds with PfGluPho inh | 39% of 820 active;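 active = average inhibition reaching 50% or more with the compound at 20 µM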;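 note: resorufin red fluorescence formed as diaphorase reduces resazurin using NADPH; 0% = DMSO with enzyme and 100% = DMSO without enzyme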
Diaph ctr 30uM: diaphorase inhibitors and chemical oxidizers, confirmation, counter-screen for P. falciparum G6PD inhibitor project, biochemical, fluorescence intensity, 30 µM NADPH. shares compounds with PfGluPho inh. Diaphorase/resazurin coupled assay, resorufin fluorescence. inhibition, % at 20 µM. 29% of 820 active;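 active = inhibition averaging 50% or more, tested at 20 µM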;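 note: 0% = DMSO with enzyme and 100% = DMSO wells lacking diaphorase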
* marks the source's active call; other numbers are inactive results; · = not tested or not shown.

SMILES | HKDC1 inhibitor | G6PDH CS | PfGluPho inh | Tb hexokinase | Diaphorase inh | PfGluPho conf | others
COc1ccccc1N(C(C)=O)C1=C(Cl)C(=O)c2ccccc2C1=O | · | · | 123* | · | · | 115* | Diaph ctr 10uM=92*;Diaph ctr 30uM=92*
CC(=O)Nc1ccc2sn(-c3ccccc3)c(=O)c2c1 | · | · | 126* | · | · | 105* | Diaph ctr 10uM=-12;Diaph ctr 30uM=11
COc1cc(OC)cc(C(=O)NCC(=O)N2CCN(c3ccc(O)cc3)CC2)c1 | 2 | · | 60* | · | · | 43
COc1ccc(-c2noc3c2-c2nc(-c4ccccc4F)sc2CC3)cc1 | 5 | · | 5 | · | · | ·
CN(C)c1cccc2c1c(NC(=O)Nc1ccc(F)cc1F)nn2C | 9 | · | 34 | 5 | · | ·
COc1ccc(C(=O)c2c(C(F)(F)F)oc3c2C(=O)c2ccccc2C3=O)cc1OC | 20 | 59* | 80* | -17 | 18 | 53* | Diaph ctr 10uM=44;Diaph ctr 30uM=52*
COC(=O)C1=C(C(=O)OC)SC2(S1)C(C(=O)OC)=C(C(=O)OC)SC1=C2c2cc(C)ccc2NC1(C)C | -19 | 7 | 72* | 33 | 11 | 26
O=S(=O)(Nc1cc(Sc2cccc3cccnc23)c(O)c2ccccc12)c1ccc(F)cc1 | 28 | 22 | 98* | -7 | 26 | 85* | Diaph ctr 10uM=22;Diaph ctr 30uM=16
N#Cc1c(-c2ccco2)c2c([nH]c1=S)CCCC2 | 4 | -31 | 71* | · | 20 | 34
CCN1CCN(C(=S)c2ccc(O)cc2)CC1 | -12 | -3 | 70* | 8 | -8 | 53* | Diaph ctr 10uM=-12;Diaph ctr 30uM=-4
Cc1ccc(C(=O)c2coc3ccc(O)c(Cl)c23)cc1 | 5 | 2 | 63* | -1 | 22 | 27
COc1ccc(N2C(=O)/C(=C/c3cccs3)NC2=S)cc1 | -36 | 3 | 79* | 4 | 27 | 64* | Diaph ctr 10uM=-16;Diaph ctr 30uM=-8
O=C1CCCC/C1=C/NCc1ccc(F)cc1 | -6 | 11 | -5 | -17 | 20 | ·
CC(=O)c1c(C)nn(CC(O)COc2ccc3ccccc3c2)c1C (stereo not drawn) | -2 | 12 | 14 | -7 | 10 | ·
CCCCCC(=O)N/N=C/c1ccc([N+](=O)[O-])o1 | 7 | 1 | 11 | -20 | 27 | ·
CC(=O)Oc1cccc2c1C(=O)c1c(OC(C)=O)cc(C(=O)O)cc1C2=O | 21 | 20 | -7 | 10 | 19 | ·
CCOC(=O)c1nc(NCc2ccccc2)sc1C | -8 | · | 68* | · | · | 26
Cn1c(SCc2ccc(C#N)cc2)nnc1-c1ccccc1 | -7 | 20 | -1 | 4 | 4 | ·
O=C(Cn1ccc(=O)[nH]c1=O)c1ccc([N+](=O)[O-])o1 | · | · | 59* | · | · | 33
CN(C(=O)c1cccc(NC(=O)Cc2cccc(NC(=O)C3CCN(C(=O)CCc4ccccc4)CC3)c2)c1)C1CC1 | -5 | · | 4 | · | · | ·
Cc1cccc(S(=O)(=O)Nc2cc(Cl)ccc2N2CCOCC2)c1 | -2 | · | 87* | · | · | 31
c1ccc(-c2nn3c(Cn4cnc5ccccc54)nnc3s2)cc1 | -21 | -14 | 64* | 0 | 6 | 27
CCOc1cc(CNc2ccc(N3CCCC3)cc2)cc(Cl)c1OC | 2 | 10 | 84* | 10 | 68* | 63* | Diaph ctr 10uM=-4;Diaph ctr 30uM=-5
Nc1c(C(=O)N2CCOCC2)sc2nc(N3CCOCC3)c3c(c12)CCCC3 | 3 | · | 66* | -33 | · | -5
O=C(Nc1ccc(SC(F)F)cc1)C12CCC(CC1)C2 | -7 | -6 | 72* | -6 | 21 | 18
SMILES | HKDC1 inhibitor | G6PDH CS | PfGluPho inh | Tb hexokinase | Diaphorase inh | PfGluPho conf | others
Nn1c(CSc2nc3ccccc3o2)nnc1CSc1nc2ccccc2o1 | 10 | -32 | 87* | 5 | 9 | 60* | Diaph ctr 10uM=56*;Diaph ctr 30uM=48
O=C(N/N=C/c1cccc([N+](=O)[O-])c1)c1ccccc1-n1cccc1 | -10 | 4 | 63* | -4 | 3 | 44
CC(CCc1ccccc1)NC(=O)CN1CCN(c2ccc(O)cc2)CC1 (stereo not drawn) | 0 | 9 | 66* | -11 | 38 | 3
Cc1ccc(-c2c(C(=O)N/N=C/c3ccco3)nnn2-c2nonc2N)cc1 | 2 | · | 62* | · | · | 46
COc1ccccc1CNc1ccc(N2CCCCC2)cc1 | -9 | -14 | 66* | 7 | 65* | 33
Nc1nc2cc(S(=O)(=O)N3CCOCC3)ccc2o1 | -15 | · | 69* | · | · | 25
COc1ccc(S(=O)(=O)NN(C)C(=O)c2nn(-c3ccccc3)ccc2=O)cc1 | 1 | 13 | 1 | -15 | 39 | ·
Cc1[nH]c(=S)c(C#N)c(-c2ccccc2)c1C(=O)Nc1ccccc1 | -1 | · | 27 | -19 | · | ·
CCNc1ccc(Br)cc(C(=O)/C=C/c2ccc(Cl)cc2)c1=O | 12 | 20 | 58 | 0 | 47 | ·
COc1ccc(OC)c(N(CCN2C(=O)c3ccccc3C2=O)C(=O)CCl)c1 | · | · | 14 | · | · | ·
Cc1ccccc1C(=O)N1CCC(C(=O)N2CCN(c3ncccn3)CC2)CC1 | 1 | · | -2 | · | · | ·
CSCCC(NC(=O)/C(=C/c1ccco1)NC(=O)c1ccc(Br)o1)C(=O)O (stereo not drawn) | -4 | · | 5 | · | · | ·
Cn1cc(CCC(=O)NC2CC(C)(C)Cc3c2cnn3-c2ccc(F)cc2)cn1 (stereo not drawn) | -5 | · | -6 | · | · | ·
Cc1ccc(N2CCN(C(=S)c3ccc(-c4ccccc4[N+](=O)[O-])o3)CC2)cc1 | 11 | · | 60* | -14 | · | 29
O=[N+]([O-])c1ccc(C=Nc2cccc3ccccc23)s1 | 21 | 12 | 71* | -8 | 28 | 18
Cc1ccccc1C(=O)N1CCC(C(=O)Nc2ccc(S(=O)(=O)N3CCCCC3)cc2)CC1 | -2 | · | -2 | · | · | ·
c1ccc2c(c1)ncn2Cc1nnc2sc(-c3ccncc3)nn12 | -5 | -14 | 54 | -6 | 19 | ·
NC(c1ccccc1)c1cccnc1 (stereo not drawn) | -3 | · | 2 | · | · | ·
Cc1[nH]n(-c2ccccc2)c(=O)c1N=Nc1ccc2c(c1)OCO2 | -1 | 2 | 16 | -2 | 2 | ·
COc1ccc(CN2C(=O)C(CC(=O)NCCCCc3ccccc3)CC(C(=O)N(C)C)=C2C)cc1 (stereo not drawn) | · | · | -4 | · | · | ·
COc1ccc(OC)c(NC(=O)c2cc3c(=O)n4ccccc4nc3n2C)c1 | -2 | -4 | 3 | -19 | 2 | ·
Cc1cccc(N2CCN(S(=O)(=O)c3c(C(=O)N4CCCCC4)c(C)n(C)c3C)CC2)c1C | -3 | · | -4 | · | · | ·
O=S1(=O)NC(=NCCc2ccccn2)c2ccccc21 | 5 | 0 | -5 | -2 | 2 | ·
CCOC(=O)C1=C(C)c2ccccc2OC1(CC)C(=O)OCC (stereo not drawn) | 11 | · | 9 | · | · | ·
